Test [1] addresses Kappa-type opioid receptor (Homo sapiens, UniProt P41145). Kind of test: Binding affinity to human full length KOR after 60 mins by radioligand-based scintillation counting. The gist of the method:
(§1)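 Outsourced radioligand displacement panel run to the provider's standard protocols. Full concentration–displacement curves were run in duplicate. IC50 came from nonlinear regression. Ki was calculated by Cheng–Prusoff from the IC50, the radioligand concentration and historical Kd values of the ligand.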

Test [2] addresses T1, Sodium-dependent serotonin transporter (Homo sapiens, UniProt P31645). Kind of test: Displacement of [3H]-Paroxetine from recombinant human full length SERT after 60 mins by scintillation counting. In outline: as §1
Background: Loss of bound radioactivity is the signal in a displacement assay; it reports binding, not function.

Test [3] deals with T1, Sodium-dependent serotonin transporter. Nature of the test: Inhibition of human SERT expressed in HEK293 cells assessed as reduction in SERT-mediated substrate uptake after 30 mins by fluorescence-based assay. In outline:
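HEK293 cells stably expressing human SERT were plated at 15000 cells/well in DMEM + 1% dialyzed FBS for at least 6 h. Medium was replaced with 20 mM HEPES/HBSS pH 7.4 and drug was added for 30 min at 37 °C. Fluorescent uptake dye was then added and read after 30 min at 37 °C (ex 440/em 520 nm). IC50 came from nonlinear regression of fluorescence versus concentration.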

A word on the Ki: it is the dissociation constant of the complex between target and ligand, obtained from inhibition or displacement. As a reminder, the IC50 is the concentration that inhibits the measured activity by half.

T1 sequence (P31645 whole entry): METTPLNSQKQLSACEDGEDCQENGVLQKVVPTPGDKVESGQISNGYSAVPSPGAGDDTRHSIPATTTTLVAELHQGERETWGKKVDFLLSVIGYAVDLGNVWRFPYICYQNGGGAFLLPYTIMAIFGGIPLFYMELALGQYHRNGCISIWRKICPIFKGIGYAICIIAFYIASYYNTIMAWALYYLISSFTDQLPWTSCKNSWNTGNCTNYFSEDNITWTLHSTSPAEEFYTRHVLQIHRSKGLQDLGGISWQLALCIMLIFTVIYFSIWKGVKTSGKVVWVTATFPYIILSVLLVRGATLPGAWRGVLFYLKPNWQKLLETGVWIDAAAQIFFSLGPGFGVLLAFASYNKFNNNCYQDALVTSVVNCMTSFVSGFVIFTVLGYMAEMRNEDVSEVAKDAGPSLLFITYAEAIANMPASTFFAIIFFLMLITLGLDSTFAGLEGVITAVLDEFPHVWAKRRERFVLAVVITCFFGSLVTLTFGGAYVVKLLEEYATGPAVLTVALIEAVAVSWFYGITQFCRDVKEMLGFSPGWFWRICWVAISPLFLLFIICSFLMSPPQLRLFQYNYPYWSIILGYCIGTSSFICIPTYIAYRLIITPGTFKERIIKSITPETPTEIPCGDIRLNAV
Sequence of Kappa-type opioid receptor (P41145 whole entry): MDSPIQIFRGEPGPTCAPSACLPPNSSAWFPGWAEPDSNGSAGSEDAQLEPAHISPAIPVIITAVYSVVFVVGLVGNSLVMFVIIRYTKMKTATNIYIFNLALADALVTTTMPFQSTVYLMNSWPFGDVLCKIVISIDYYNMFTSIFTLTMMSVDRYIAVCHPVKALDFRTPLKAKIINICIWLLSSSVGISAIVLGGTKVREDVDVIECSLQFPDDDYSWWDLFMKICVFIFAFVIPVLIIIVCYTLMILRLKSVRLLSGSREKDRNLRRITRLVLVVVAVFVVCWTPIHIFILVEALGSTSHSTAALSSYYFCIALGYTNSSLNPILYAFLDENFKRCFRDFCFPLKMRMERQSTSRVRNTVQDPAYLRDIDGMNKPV

As to `COCc1ccc(-c2ccc(N(C[C@@H](N)[C@@H](C)OC)C(=O)[C@@H]3C[C@H]3c3ccccn3)cc2)cc1`, the Ki in test [1] worked out at 2.29 µM; in test [2], 0.75 µM. Further, the IC50 in test [3] turned out to be 25.1 µM.
